# Screening data from PubChem.
# An excerpt weighted towards active compounds, which were near 5.7% of everything screened.
# SKKanGAS inh: S. pyogenes SKKanGAS growth inhibitors in kanamycin, primary screen, streptokinase expression inhibitor project, SKKanGAS strain, BacTiter-Glo luminescence. 6 h. 1.3% of 300,000 active. AID 1662, 2009. inhibition, % at 7.5 µM;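 active means mean replicate score, as percent of positive control median, at least 50; inconclusive means mean below 50 but one replicate at or above 50; inactive means mean and every replicate below 50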;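 further: strain carries kanamycin resistance gene driven by streptokinase promoter and grows in 40 µg/ml kanamycin; loss of luminescence reflects streptokinase promoter inhibition or plain growth inhibition; 0% = median of DMSO wells and 100% = positive control at its reference dose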
# Mdm2 MdmX PPI: inhibitors of human Mdm2-MdmX association, primary screen, cell-based, luminescence, split luciferase, SaOS-2, uHTS; Protein Mdm4 (Homo sapiens) + E3 ubiquitin-protein ligase Mdm2 (Homo sapiens), …; SaOS-2 split-luciferase Mdm2/MdmX complementation; inhibition, % at 8 µM; 3% of 330,000 active; AID 485346, 2010;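 active means inhibition of at least 50% at 8 µM in the primary screen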
# Target sequence (O15151 whole entry, looked up): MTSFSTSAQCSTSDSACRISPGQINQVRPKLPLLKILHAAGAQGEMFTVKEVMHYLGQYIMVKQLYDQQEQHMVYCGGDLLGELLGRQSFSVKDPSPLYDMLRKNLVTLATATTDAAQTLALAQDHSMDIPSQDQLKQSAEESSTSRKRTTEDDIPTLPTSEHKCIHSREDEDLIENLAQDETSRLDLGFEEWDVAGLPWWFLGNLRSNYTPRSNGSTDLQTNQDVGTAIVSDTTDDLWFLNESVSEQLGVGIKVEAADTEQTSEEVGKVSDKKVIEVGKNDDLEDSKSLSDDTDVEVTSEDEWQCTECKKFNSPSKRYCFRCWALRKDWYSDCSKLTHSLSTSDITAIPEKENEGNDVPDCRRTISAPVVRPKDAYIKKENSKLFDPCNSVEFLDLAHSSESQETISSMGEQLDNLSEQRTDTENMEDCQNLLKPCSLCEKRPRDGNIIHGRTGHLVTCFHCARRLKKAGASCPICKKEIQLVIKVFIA
# Target sequence (Q00987 whole entry, looked up): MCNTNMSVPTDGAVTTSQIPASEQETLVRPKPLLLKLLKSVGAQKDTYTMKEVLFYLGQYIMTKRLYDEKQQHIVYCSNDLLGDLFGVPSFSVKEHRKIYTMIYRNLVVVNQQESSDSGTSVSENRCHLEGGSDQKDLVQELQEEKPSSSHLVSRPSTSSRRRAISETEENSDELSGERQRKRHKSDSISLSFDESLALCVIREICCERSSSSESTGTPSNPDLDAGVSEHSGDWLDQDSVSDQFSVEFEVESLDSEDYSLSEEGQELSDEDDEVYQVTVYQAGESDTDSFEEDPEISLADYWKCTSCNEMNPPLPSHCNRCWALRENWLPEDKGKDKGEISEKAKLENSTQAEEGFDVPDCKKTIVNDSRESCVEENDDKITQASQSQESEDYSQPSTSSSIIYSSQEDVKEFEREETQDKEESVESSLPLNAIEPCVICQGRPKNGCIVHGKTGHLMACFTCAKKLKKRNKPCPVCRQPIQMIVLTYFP
# Calb FLC: C. albicans growth inhibition with fluconazole, primary screen, CaCi-2 strain, Alamar Blue fluorescence. C. albicans CaCi-2 (fluconazole-resistant clinical isolate) + fluconazole, 48 h. growth inhibition, % (test concentration not listed). 0.57% of 300,000 active;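 active means growth inhibition above about 58% in most replicates, limit read from the data, passing the limit was not always enough; inconclusive means exactly half the replicates above a set limit; inactive means most replicates below a set limit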;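 further: all wells also contain fluconazole at 8 µg/ml as a sub-toxic cotreatment; 0% = median of DMSO wells and 100% = median of geldanamycin control wells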
# Beta cell apopt: inhibitors of cytokine-induced beta cell apoptosis, primary screen, luminescence. INS-1E cytokine-induced death, ATP luminescence, 48 h; percent of positive-control rescue, neutral wells zero. protection from apoptosis, % (no concentration beside the values). 0.8% of 300,000 active. AID 435005, 2010;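 active means Every replicate reaches about 75%, or at least half do and their mean reaches it too, limit read from the data; inconclusive means At least half of replicates reach the limit but their mean does not; inactive means Under half of replicates reach the limit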;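 further: 0% = cytokine-treated negative control wells and 100% = positive control rescue; higher means more ATP so stronger rescue from cytokine killing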
# T cruzi inh: inhibitors of intracellular T. cruzi growth, primary screen, luminescence, NIH3T3 host cells; T. cruzi beta-gal in NIH3T3, 90 h; inhibition, % (test concentration not listed); 1.4% of 300,000 active;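 active means mean inhibition across valid replicates above about 55%, limit read from the data; inconclusive means mean below that limit but half or more replicates reach it; inactive means mean below it, under half of replicates reach it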;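 further: signal also drops with host cell toxicity which is not excluded here; 0% = plate median of DMSO wells and 100% = zero luminescence signal; higher percent means less beta-gal luminescence so fewer parasites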
#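 Incubation – ≥90 h infection period, 3 h prior cell attachment · System – NIH/3T3 fibroblasts plus reporter T. cruzi · Doses – compound pinned at 50 nL/well, DMSO · Read-out basis – percent inhibition of parasite-derived β-gal signal · Signal – luminescent β-galactosidase signal after 60 min lysis · Also added – 5000 T. cruzi trypomastigotes/well · Medium – Low-serum DMEM with 2% FBS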
# CSC inhib: cancer stem cell viability inhibitors, primary screen, luminescence. cancer stem cell-like cells viability. inhibition, % at 7.5 µM. 1.1% of 300,000 active; in the data active means inhibition above about 75%; inconclusive means no clear call, values can overlap the other calls; tested in HMLE shEcad cells
# Mdm2 MdmX conf: Mdm2-MdmX complex disruptors, retested hits, confirmation, luminescence, single concentration; shares compounds with Mdm2 MdmX PPI; Mdm2-MdmX binding, luminescent assay; 55% of 10,000 active; inhibition, % at 8 µM; in the data active means inhibition above about 40%
# Full FLuc ctr: full-length luciferase signal inhibition, confirmation, counter-screen for Mdm2/MdmX interaction inhibitor project, cell-based, single concentration, SaOS-2; shares compounds with Mdm2 MdmX PPI; SaOS-2 full-length luciferase counterscreen, luminescence; inhibition, % at 8 µM; 77% of 6,200 active; AID 504607, 2011;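 active means mean inhibition at 8 µM reaching about 37%, which flags the compound as non-specific, limit read from the data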;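 further: p53-null SaOS-2 cells with luciferase driven by a doxycycline-inducible promoter; compound on cells about two nights before reading with doxycycline added after day one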
# * = called active by the depositor; ? = inconclusive; / = no result shown.
SMILES,SKKanGAS inh,Mdm2 MdmX PPI,Calb FLC,Beta cell apopt,T cruzi inh,CSC inhib,Mdm2 MdmX conf,Full FLuc ctr
O=C(COC(=O)c1nc(Cl)ccc1Cl)c1ccc[nH]1,-3.6,-26.4,-2.1,/,-23.2,-1.4,/,/
O=C(Nc1nc(-c2ccc(F)c(F)c2)cs1)Nc1ccc(F)cc1F,-0.3,83.0*,-12.5,60.7,-8.5,9.3,62.4*,14.7
COC(=O)C1CCCN1C(=O)C12CC3CC(CC(C3)C1)C2 (stereo not drawn),-0.5,6.6,-8.1,12.5,-8.3,-8.9,/,/
COc1ccc(Nc2nnc(-c3ccc(C)cc3)c3ccccc23)cc1C(=O)N1CCCCC1,16.3,35.6,41.0,11.6,-10.3,-6.9,/,/
c1ccc(-n2ncc3c(N4CCCCC4)ncnc32)cc1,-0.5,50.8*,-9.2,-1.7,15.2,2.7,53.5*,160.1*
Cc1ccc2c(c1)NC(=O)C(CC(=O)Nc1ccc(Br)c(C)c1)O2 (stereo not drawn),1.9,16.8,-0.5,0.8,1.1,-2.3,/,/
CCOC(=O)C1(Cc2cccc(F)c2)CCN(Cc2cnn(CC)c2C)CC1,-2.2,-9.9,9.3,-4.1,-0.9,26.3,/,/
COc1cc(/C=C/C(=O)c2ccc3c(c2)OCCO3)cc(OC)c1OC,3.4,66.5*,19.2,-20.5,8.1,44.6,46.1*,66.3*
O=C(Nc1cccc2[nH]ncc12)c1ccc(F)cc1,3.0,60.3*,-3.8,-14.6,-13.3,-13.6,73.5*,25.0
CCCNc1nc(C)cc(-c2cc(C(=O)NC3CCCC3)on2)n1,-4.6,-13.7,-10.5,6.7,-4.2,-0.5,/,/
O=C(Nc1ccnn1C1CCN(C2CCCC2)CC1)c1ccccc1,-14.2,10.9,-12.7,4.9,-1.1,8.3,/,/
O=C(/C=C/c1c(F)cccc1Cl)c1ccc(O)cc1,17.9,100.4*,-3.6,4.2,-9.6,67.5*,97.0*,32.3
COc1ccc(/C=N/Nc2nnc(-c3ncc[nH]3)c3ccccc23)cc1,9.3,52.4*,-8.4,4.8,2.6,18.1,-3.6,/
O=C(c1cc(COc2ccc(F)cc2Cl)on1)N1CCN(c2cnccn2)CC1,46.7,-1.7,1.8,/,-8.8,19.9,/,/
CC1(C)C2CCC1(C)C(OC(=O)CNc1ccccc1)C2 (stereo not drawn),5.6,-7.6,0.6,4.9,-2.4,-0.5,/,/
Cc1cc([N+](=O)[O-])nn1CCC(=O)NC1CCCCCC1,-3.4,10.9,-11.6,-2.7,-14.5,-10.6,/,/
CCN=c1scc(-c2ccc(F)cc2)n1/N=C/c1ccccn1,0.1,-175.1,2.8,6.9,13.5,2.9,/,/
CC(=O)N1CCc2cc(S(=O)(=O)N3CCc4ccccc4C3)ccc21,-2.5,5.9,13.4,-1.0,30.4,/,/,/
CCCNC(=O)c1ccc(S(=O)(=O)c2ccc(OC)cc2)c([N+](=O)[O-])c1,-6.7,86.9*,0.3,-22.5,-2.6,6.2,53.0*,18.7
Cc1ccc(-c2nnc(COC(=O)c3cccs3)o2)cc1,1.7,6.4,-3.1,-11.1,1.2,-14.1,/,/
C#CCN(CC=C)C(=O)c1ccc(OC2CCN(S(=O)(=O)N(C)C)CC2)cc1,-2.1,-13.2,-6.1,-0.9,-1.7,-17.7,/,/
Cc1cc(Br)cc(/C=N/NC(=O)c2ccc3c(c2)OCO3)c1O,84.0*,67.9*,46.7,88.4*,23.6,84.2*,67.5*,33.0
COc1ccc(C(O)(CCc2ccccc2)CCN2CCCCC2)cc1 (stereo not drawn),-4.8,18.4,-5.3,-11.6,-13.8,13.7,/,/
O=C(CSc1ccc2ccccc2n1)N/N=C/c1ccccc1O,95.0*,60.6*,-4.5,-4.7,17.4,30.2,68.5*,74.0*
CSc1nc(-c2ccc(Cl)cc2)nc(N)c1C#N,-1.6,66.9*,2.2,11.5,-24.3,-20.4,44.0*,73.0*
SMILES,SKKanGAS inh,Mdm2 MdmX PPI,Calb FLC,Beta cell apopt,T cruzi inh,CSC inhib,Mdm2 MdmX conf,Full FLuc ctr
O=C(COc1cc(F)ccc1[N+](=O)[O-])NCC1CCCO1 (stereo not drawn),/,-1.4,/,3.5,/,-4.2,/,/
C/C=C/C(=O)N1c2ccc(C)cc2C(C)=CC1(C)C,11.8,18.7,-1.0,-1.9,-5.5,0.0,/,/
O=C(Nc1nnc(-c2ccc(F)cc2)o1)c1cc(Cl)sc1Cl,104.7*,61.6*,-6.2,/,15.7,/,37.5,37.9*
Nc1nnc(-c2cn(-c3ccccc3)nc2-c2ccccc2)o1,-16.9,19.6,-6.8,/,-32.4,/,/,/
COc1cc(-c2nc(-c3ccccc3)c(-c3cccs3)[nH]2)cc(OC)c1O,-42.4,45.9,21.8,/,24.7,-1.9,/,/
CCOC(=O)c1c(NC(=O)C2=C(C)NC(=S)NC2c2ccc(CC)cc2)sc(C)c1C (stereo not drawn),32.4,64.0*,-6.9,4.9,39.1,19.7,17.8,/
O=C(Nc1ccccc1N1CCCCC1)c1ccc(-c2ccc(Cl)cc2)o1,7.0,30.2,3.1,17.1,-3.0,/,/,/
COc1ccc(OC)c(Nc2nc(N)c([N+](=O)[O-])c(NCc3ccccc3)n2)c1,-7.6,85.0*,0.4,11.9,-3.3,16.2,22.2,/
O=C(NC1CCN(Cc2ccccc2)CC1)c1cccc(S(=O)(=O)Nc2ccc(F)cc2)c1,/,29.1,/,26.0,/,/,/,/
C[C@]12CCC[C@H](O1)c1c(cc3c(c1O)C(=O)c1c(O)cc(O)cc1C3=O)O2,40.3,-24.0,14.2,7.5,-4.9,-5.9,/,/
CC(C)N=C(NS(=O)(=O)c1ccccc1)C(Cl)(Cl)Cl,2.0,83.5*,-35.8,13.8,12.6,-2.0,59.9*,73.7*
COc1ccc(OC)c(/C=C/C(=O)c2ccc3c(c2)OCCO3)c1,16.2,76.2*,-8.2,-14.6,-12.0,60.6,16.3,/
CC12CC3CC(C)(C1)CC(C(=O)N1CCN(C(=O)C4CCCO4)CC1)(C3)C2 (stereo not drawn),-2.6,14.1,/,3.7,25.0,-15.6,/,/
Cc1cc([N+](=O)[O-])ccc1-c1ccc(/C=N/NC(=O)c2ccc(Br)o2)o1,2.4,95.2*,10.8,65.3,24.4,88.2*,16.1,/
C[C@H]1CC[C@@]2(O[C@@H](CCO)C[C@H](O)[C@H]2O)O1,1.4,-10.8,-5.2,-6.2,-9.4,-12.1,/,/
